Converted amounts (≈) assume the structure as drawn.
Key:
Type in all cases: functional
[1] = test system: Streptococcus pneumoniae; test: Antimicrobial activity against drug-resistant Streptococcus pneumoniae isolate 3665 after 26 passages by multi-step resistance selection technique
Outline: (§1)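 Daily serial passage in broth at subinhibitory drug levels: 1 ml cation-adjusted Mueller-Hinton broth with 5% lysed horse blood; fresh broth for tigecycline. Each day 10 μl inoculum taken from the tube one to two dilutions below MIC matching growth-control turbidity, used to set next MIC. Continued until ≥8-fold MIC rise, minimum 14, maximum 50 passages; MIC read by macrodilution.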

[2] = test system: Streptococcus pneumoniae; test: Antimicrobial activity against drug-resistant Streptococcus pneumoniae isolate 3274 after 48 passages with Telithromycin measured after 10 antibiotic-free subculture by multi-step resistance selection technique
Outline: (§2)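 Mutants selected by daily broth passage in subinhibitory drug in cation-adjusted Mueller-Hinton broth with 5% lysed horse blood. Stability was tested by 10 daily passages on blood agar without antibiotic, then macrodilution MIC.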

[3] = test system: Streptococcus pneumoniae; test: Antimicrobial activity against drug-resistant Streptococcus pneumoniae isolate 37 after 14 passages with Telithromycin measured after 10 antibiotic-free subculture by multi-step resistance selection technique
[4] = test system: Streptococcus pneumoniae; test: Antimicrobial activity against drug-resistant Streptococcus pneumoniae isolate 24 by NCCLS M7-A7 method
[5] = test system: Streptococcus pneumoniae; test: Antimicrobial activity against drug-resistant Streptococcus pneumoniae isolate 1635 after 14 passages with azithromycin measured after 10 antibiotic-free subculture by multi-step resistance selection technique; outline: as §2
[6] = test system: Streptococcus pneumoniae; test: Antimicrobial activity against drug-resistant Streptococcus pneumoniae isolate 3009 by NCCLS M7-A7 method
[7] = test system: Streptococcus pneumoniae; test: Antimicrobial activity against drug-resistant Streptococcus pneumoniae isolate 3243 after 41 passages by multi-step resistance selection technique
Outline: (§3)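 Daily serial passage in subinhibitory drug levels in 1 ml cation-adjusted Mueller-Hinton broth with 5% lysed horse blood; fresh broth for tigecycline. Each day, 10 μl were taken from the tube one to two dilutions below the MIC whose turbidity matched the growth control, and used to set the next MIC. […] MIC by macrodilution.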

[8] = test system: Streptococcus pneumoniae; test: Antimicrobial activity against drug-resistant Streptococcus pneumoniae isolate 3413 by NCCLS M7-A7 method
[9] = test system: Streptococcus pneumoniae; test: Antimicrobial activity against drug-resistant Streptococcus pneumoniae isolate 2527 after 50 passages by multi-step resistance selection technique; outline: as §3
[10] = test system: Streptococcus pneumoniae; test: Antimicrobial activity against drug-resistant Streptococcus pneumoniae isolate 24 after 14 passages with Telithromycin measured after 10 antibiotic-free subculture by multi-step resistance selection technique; outline: as §2
[11] = test system: Streptococcus pneumoniae; test: Antimicrobial activity against drug-resistant Streptococcus pneumoniae isolate 3009 after 25 passages with clarithromycin measured after 10 antibiotic-free subculture by multi-step resistance selection technique
[12] = test system: Streptococcus pneumoniae; test: Antimicrobial activity against drug-resistant Streptococcus pneumoniae isolate 3413 after 30 passages with Telithromycin measured after 10 antibiotic-free subculture by multi-step resistance selection technique; outline: as §2
[13] = test system: Streptococcus pneumoniae; test: Antimicrobial activity against drug-resistant Streptococcus pneumoniae isolate 1076 by NCCLS M7-A7 method
[14] = test system: Streptococcus pneumoniae; test: Antimicrobial activity against drug-resistant Streptococcus pneumoniae isolate 3009 after 21 passages with gemifloxacin measured after 10 antibiotic-free subculture by multi-step resistance selection technique; outline: as §2
[15] = test system: Streptococcus pneumoniae; test: Antimicrobial activity against drug-resistant Streptococcus pneumoniae isolate 3676 after 44 passages with clarithromycin measured after 10 antibiotic-free subculture by multi-step resistance selection technique
[16] = test system: Streptococcus pneumoniae; test: Antimicrobial activity against drug-resistant Streptococcus pneumoniae isolate 3665 after 14 passages with Telithromycin measured after 10 antibiotic-free subculture by multi-step resistance selection technique
[17] = test system: Streptococcus pneumoniae; test: Antimicrobial activity against drug-resistant Streptococcus pneumoniae isolate 1077 after 15 passages with Telithromycin measured after 10 antibiotic-free subculture by multi-step resistance selection technique; outline: as §2
[18] = test system: Streptococcus pneumoniae; test: Antimicrobial activity against drug-resistant Streptococcus pneumoniae isolate 3009 after 19 passages with moxifloxacin measured after 10 antibiotic-free subculture by multi-step resistance selection technique; outline: as §2
[19] = test system: Streptococcus pneumoniae; test: Antimicrobial activity against drug-resistant Streptococcus pneumoniae isolate 3665 after 38 passages with moxifloxacin measured after 10 antibiotic-free subculture by multi-step resistance selection technique
[20] = test system: Streptococcus pneumoniae; test: Antimicrobial activity against drug-resistant Streptococcus pneumoniae isolate 3676 after 44 passages by multi-step resistance selection technique; outline: as §1
[21] = test system: Streptococcus pneumoniae; test: Antimicrobial activity against drug-resistant Streptococcus pneumoniae isolate 24 after 50 passages with moxifloxacin measured after 10 antibiotic-free subculture by multi-step resistance selection technique; outline: as §2
[22] = test system: Streptococcus pneumoniae; test: Antimicrobial activity against drug-resistant Streptococcus pneumoniae isolate 3676 after 14 passages with Telithromycin measured after 10 antibiotic-free subculture by multi-step resistance selection technique
[23] = test system: Streptococcus pneumoniae; test: Antimicrobial activity against drug-resistant Streptococcus pneumoniae isolate 37 by NCCLS M7-A7 method
[24] = test system: Streptococcus pneumoniae; test: Antimicrobial activity against drug-resistant Streptococcus pneumoniae isolate 1077 after 29 passages with azithromycin measured after 10 antibiotic-free subculture by multi-step resistance selection technique; outline: as §2
[25] = test system: Streptococcus pneumoniae; test: Antimicrobial activity against drug-resistant Streptococcus pneumoniae isolate 3243 after 29 passages with Telithromycin measured after 10 antibiotic-free subculture by multi-step resistance selection technique; outline: as §2
[26] = test system: Streptococcus pneumoniae; test: Antimicrobial activity against drug-resistant Streptococcus pneumoniae isolate 2527 after 14 passages with gemifloxacin measured after 10 antibiotic-free subculture by multi-step resistance selection technique; outline: as §2
[27] = test system: Streptococcus pneumoniae; test: Antimicrobial activity against drug-resistant Streptococcus pneumoniae isolate 2527 after 20 passages with azithromycin measured after 10 antibiotic-free subculture by multi-step resistance selection technique; outline: as §2
[28] = test system: Streptococcus pneumoniae; test: Antimicrobial activity against drug-resistant Streptococcus pneumoniae isolate 1076 after 35 passages with moxifloxacin measured after 10 antibiotic-free subculture by multi-step resistance selection technique; outline: as §2
[29] = test system: Streptococcus pneumoniae; test: Antimicrobial activity against drug-resistant Streptococcus pneumoniae isolate 3274 after 50 passages by multi-step resistance selection technique
Outline: (§4)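 Daily serial passage in subinhibitory drug levels in 1 ml cation-adjusted Mueller-Hinton broth with 5% lysed horse blood; fresh broth for tigecycline. Each day, 10 μl were taken from the tube one to two dilutions below the MIC whose turbidity matched the growth control, and used to set the next MIC. MIC by macrodilution.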

[30] = test system: Streptococcus pneumoniae; test: Antimicrobial activity against drug-resistant Streptococcus pneumoniae isolate 3243 by NCCLS M7-A7 method
[31] = test system: Streptococcus pneumoniae; test: Antimicrobial activity against drug-resistant Streptococcus pneumoniae isolate 1635 by NCCLS M7-A7 method
[32] = test system: Streptococcus pneumoniae; test: Antimicrobial activity against drug-resistant Streptococcus pneumoniae isolate 3243 after 41 passages with clarithromycin measured after 10 antibiotic-free subculture by multi-step resistance selection technique
[33] = test system: Streptococcus pneumoniae; test: Antimicrobial activity against drug-resistant Streptococcus pneumoniae isolate 3009 after 18 passages with levofloxacin measured after 10 antibiotic-free subculture by multi-step resistance selection technique; outline: as §2
[34] = test system: Streptococcus pneumoniae; test: Antimicrobial activity against drug-resistant Streptococcus pneumoniae isolate 1077 by NCCLS M7-A7 method
[35] = test system: Streptococcus pneumoniae; test: Antimicrobial activity against drug-resistant Streptococcus pneumoniae isolate 3274 by NCCLS M7-A7 method
[36] = test system: Streptococcus pneumoniae; test: Antimicrobial activity against drug-resistant Streptococcus pneumoniae isolate 1077 after 50 passages by multi-step resistance selection technique; outline: as §4
[37] = test system: Streptococcus pneumoniae; test: Antimicrobial activity against drug-resistant Streptococcus pneumoniae isolate 3243 after 20 passages with moxifloxacin measured after 10 antibiotic-free subculture by multi-step resistance selection technique; outline: as §2
[38] = test system: Streptococcus pneumoniae; test: Antimicrobial activity against drug-resistant Streptococcus pneumoniae isolate 3009 after 25 passages by multi-step resistance selection technique; outline: as §3
[39] = test system: Streptococcus pneumoniae; test: Antimicrobial activity against drug-resistant Streptococcus pneumoniae isolate 2527 by NCCLS M7-A7 method
[40] = test system: Streptococcus pneumoniae; test: Antimicrobial activity against drug-resistant Streptococcus pneumoniae isolate 3665 by NCCLS M7-A7 method
[41] = test system: Streptococcus pneumoniae; test: Antimicrobial activity against drug-resistant Streptococcus pneumoniae isolate 1076 after 14 passages with Telithromycin measured after 10 antibiotic-free subculture by multi-step resistance selection technique; outline: as §2
[42] = test system: Streptococcus pneumoniae; test: Antimicrobial activity against drug-resistant Streptococcus pneumoniae isolate 1077 after 49 passages with clindamycin measured after 10 antibiotic-free subculture by multi-step resistance selection technique
[43] = test system: Streptococcus pneumoniae; test: Antimicrobial activity against drug-resistant Streptococcus pneumoniae isolate 3665 after 26 passages with clarithromycin measured after 10 antibiotic-free subculture by multi-step resistance selection technique
[44] = test system: Streptococcus pneumoniae; test: Antimicrobial activity against drug-resistant Streptococcus pneumoniae isolate 1635 after 49 passages with clarithromycin measured after 10 antibiotic-free subculture by multi-step resistance selection technique
[45] = test system: Streptococcus pneumoniae; test: Antimicrobial activity against drug-resistant Streptococcus pneumoniae isolate 3676 after 50 passages with moxifloxacin measured after 10 antibiotic-free subculture by multi-step resistance selection technique
[46] = test system: Streptococcus pneumoniae; test: Antimicrobial activity against drug-resistant Streptococcus pneumoniae isolate 3413 after 50 passages by multi-step resistance selection technique; outline: as §4
[47] = test system: Streptococcus pneumoniae; test: Antimicrobial activity against drug-resistant Streptococcus pneumoniae isolate 3676 by NCCLS M7-A7 method
[48] = test system: Streptococcus pneumoniae; test: Antimicrobial activity against drug-resistant Streptococcus pneumoniae isolate 3243 after 33 passages with azithromycin measured after 10 antibiotic-free subculture by multi-step resistance selection technique; outline: as §2
[49] = test system: Streptococcus pneumoniae; test: Antimicrobial activity against drug-resistant Streptococcus pneumoniae isolate 1635 after 14 passages with clindamycin measured after 10 antibiotic-free subculture by multi-step resistance selection technique
[50] = test system: Streptococcus pneumoniae; test: Antimicrobial activity against drug-resistant Streptococcus pneumoniae isolate 1635 after 49 passages by multi-step resistance selection technique; outline: as §3

## CC[C@H]1OC(=O)[C@H](C)[C@@H](O[C@H]2C[C@@](C)(OC)[C@@H](O)[C@H](C)O2)[C@H](C)[C@@H](O[C@@H]2O[C@H](C)C[C@H](N(C)C)[C@H]2O)[C@](C)(OC)C[C@@H](C)C(=O)[C@H](C)[C@@H](O)[C@]1(C)O [CLARITHROMYCIN]
[1]
  MIC: 16 µg/mL (≈ 21.4 µM)
[2]
  MIC: 1 µg/mL (≈ 1.34 µM)
[3]
  MIC: > 64 µg/mL
[4]
  MIC: > 64 µg/mL
[5]
  MIC: > 64 µg/mL
[6]
  MIC: 16 µg/mL (≈ 21.4 µM)
[7]
  MIC: 0.25 µg/mL (≈ 0.334 µM)
[8]
  MIC: 8 µg/mL (≈ 10.7 µM)
[9]
  MIC: 0.016 µg/mL (≈ 0.0214 µM)
[10]
  MIC: > 64 µg/mL
[11]
  MIC: 64 µg/mL (≈ 85.6 µM)
[12]
  MIC: 16 µg/mL (≈ 21.4 µM)
[13]
  MIC: > 64 µg/mL
[14]
  MIC: 16 µg/mL (≈ 21.4 µM)
[15]
  MIC: 16 µg/mL (≈ 21.4 µM)
[16]
  MIC: 2 µg/mL (≈ 2.67 µM)
[17]
  MIC: > 64 µg/mL
[18]
  MIC: 8 µg/mL (≈ 10.7 µM)
[19]
  MIC: 2 µg/mL (≈ 2.67 µM)
[20]
  MIC: 32 µg/mL (≈ 42.8 µM)
[21]
  MIC: > 64 µg/mL
[22]
  MIC: 2 µg/mL (≈ 2.67 µM)
[23]
  MIC: > 64 µg/mL
[24]
  MIC: > 64 µg/mL
[25]
  MIC: > 64 µg/mL
[26]
  MIC: 0.016 µg/mL (≈ 0.0214 µM)
[27]
  MIC: 16 µg/mL (≈ 21.4 µM)
[28]
  MIC: > 64 µg/mL
[29]
  MIC: 0.03 µg/mL (≈ 0.0401 µM)
[30]
  MIC: 0.016 µg/mL (≈ 0.0214 µM)
[31]
  MIC: 0.5 µg/mL (≈ 0.668 µM)
[32]
  MIC: 0.25 µg/mL (≈ 0.334 µM)
[33]
  MIC: 8 µg/mL (≈ 10.7 µM)
[34]
  MIC: 0.016 µg/mL (≈ 0.0214 µM)
[35]
  MIC: 0.008 µg/mL (≈ 0.0107 µM)
[36]
  MIC: 0.008 µg/mL (≈ 0.0107 µM)
[37]
  MIC: 0.004 µg/mL (≈ 0.00535 µM)
[38]
  MIC: > 64 µg/mL
[39]
  MIC: 0.008 µg/mL (≈ 0.0107 µM)
[40]
  MIC: 2 µg/mL (≈ 2.67 µM)
[41]
  MIC: > 64 µg/mL
[42]
  MIC: > 64 µg/mL
[43]
  MIC: 8 µg/mL (≈ 10.7 µM)
[44]
  MIC: > 64 µg/mL
[45]
  MIC: 4 µg/mL (≈ 5.35 µM)
[46]
  MIC: 8 µg/mL (≈ 10.7 µM)
[47]
  MIC: 4 µg/mL (≈ 5.35 µM)
[48]
  MIC: 0.5 µg/mL (≈ 0.668 µM)
[49]
  MIC: 0.5 µg/mL (≈ 0.668 µM)
[50]
  MIC: > 64 µg/mL

Reference: ChEMBL document CHEMBL1151428, “Capability of 11 antipneumococcal antibiotics to select for resistance by multistep and single-step methodologies” (2007)
